This is an account of results in ChEMBL document CHEMBL2390883, “Dissecting the pharmacophore of curcumin. Which structural element is critical for which action?” (J Nat Prod, 2013).

Active and inactive are the calls of the source. The rule behind the calls is not given here.

As usually defined, the IC50 is the midpoint of a concentration-inhibition curve.

For data set [1], the target named is T1, Nuclear factor erythroid 2-related factor 2 (Homo sapiens) (UniProt Q16236).
T1 sequence (whole entry): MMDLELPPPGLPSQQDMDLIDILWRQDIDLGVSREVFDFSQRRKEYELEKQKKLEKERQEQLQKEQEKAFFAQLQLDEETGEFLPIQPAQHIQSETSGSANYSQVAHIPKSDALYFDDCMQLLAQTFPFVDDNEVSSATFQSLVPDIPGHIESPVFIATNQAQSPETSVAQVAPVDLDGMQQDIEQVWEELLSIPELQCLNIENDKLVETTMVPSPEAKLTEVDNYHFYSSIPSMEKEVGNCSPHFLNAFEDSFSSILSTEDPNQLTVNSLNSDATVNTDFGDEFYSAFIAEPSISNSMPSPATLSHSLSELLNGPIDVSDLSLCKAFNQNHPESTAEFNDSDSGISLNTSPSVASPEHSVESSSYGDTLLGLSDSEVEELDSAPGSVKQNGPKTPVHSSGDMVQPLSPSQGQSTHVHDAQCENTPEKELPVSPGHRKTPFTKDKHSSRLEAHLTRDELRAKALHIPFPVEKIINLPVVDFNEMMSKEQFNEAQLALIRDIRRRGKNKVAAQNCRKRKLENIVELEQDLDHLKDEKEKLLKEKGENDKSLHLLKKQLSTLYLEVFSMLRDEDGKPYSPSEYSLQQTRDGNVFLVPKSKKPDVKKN
In words: Activation of Nrf2/ARE-mediated transcription in human SK-N-SH cells after 6 hrs by luciferase reporter gene assay. It is filed as cell-based. Put shortly: (§1)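 SK-N-SH cells were transiently transfected with pGL3-ARE-Luc. After 24 h they were exposed to increasing concentrations of compound for 6 h. Cells were washed in PBS and lysed in Tris-phosphate pH 7.8 buffer with MgCl₂, DTT, Triton X-100 and glycerol, then luciferase activity was read in the supernatant. Output is fold induction over untreated cells; three independent experiments, mean SD, Student's t test.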
A general note: Reporter assays use an easily measured gene product as a stand-in for the process of interest.

The species entered for data set [2] is Homo sapiens. The experiment in a line: (§2) Inhibition of NF-kappaB in human 5.1 cells assessed as inhibition of TNFalpha-induced HIV-1-LTR activation after 6 hrs by luciferase reporter gene assay. Format: cell-based. The gist of the method:
(§3)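 Jurkat-derived 5.1 clone, stably carrying HIV-LTR-driven luciferase and maintained under G418. Cells were preincubated with compound at the indicated doses, then stimulated with TNFα for 6 h (methods give 20 ng/mL, legend 2 ng/mL). Luciferase was read from lysate. Output is % inhibition versus TNFα alone; IC50 from curve fitting.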

Data set [3] has as its system Human immunodeficiency virus 1. In words: Antiviral activity against VSV-G protein pseudotyped human immunodeficiency virus 1 infected in human Jurkat cells assessed as inhibition of HIV-1 replication incubated 30 mins prior to infection measured after 12 hrs by luciferase reporter gene assay. It is filed as functional, organism-based. Put shortly:
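Jurkat cells at 10⁶/mL were pretreated with compounds at increasing doses for 30 min. They were then infected with VSV-G-pseudotyped pNL4-3.Luc.R⁻E⁻ (200 ng p24). Firefly luciferase was read in lysates (Tris-phosphate pH 7.8, Triton X-100) 12 h after infection. Values are % activation versus untreated infected cells (100%), given as mean ± SD of independent experiments; IC₅₀ by curve fitting.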

Data set [4] can be described thus: as §2. Format: cell-based. The gist of the method:
as §3

Data set [5] deals with Human immunodeficiency virus 1. In words: Antiviral activity against VSV-G protein pseudotyped human immunodeficiency virus 1 infected in human Jurkat cells assessed as inhibition of HIV-1 replication incubated 30 mins prior to infection measured after 12 hrs by luciferase reporter gene assay relative to curcumin. Format: functional.
The target of data set [6] is Mitogen-activated protein kinase 9 (Homo sapiens) (UniProt P45984). The experiment in a line: Inhibition of PMA-induced JNK2 phosphorylation in human Jurkat cells after 30 mins by Western blotting analysis. In general terms: Immunoblotting shows a protein as a band on a membrane.
The target in data set [7] is T1, Nuclear factor erythroid 2-related factor 2 (Homo sapiens). The experiment in a line: Activation of Nrf2/ARE-mediated transcription in human SK-N-SH cells at low concentration after 6 hrs by luciferase reporter gene assay. It is filed as cell-based. Put shortly: as §1
Data set [8] has as its system Jurkat. In words: Inhibition of PMA-induced NF-kappaB activation in human Jurkat cells assessed as inhibition of IkappaBalpha phosphorylation after 30 mins by Western blotting analysis. It is filed as cell-based. The gist of the method:
(§4)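 Jurkat cells (10⁶/mL) were preincubated 30 min with compound, then given PMA (50 ng/mL) for 15 min. Protein was extracted in NP-40 lysis buffer with protease and phosphatase inhibitors. 30 μg per lane was run on 10% SDS-PAGE and transferred to nitrocellulose. Blots were probed for phospho- and total ERK1/2, JNK, p65 and IκBα (incl. phospho-Ser32/36), with tubulin as loading control.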

Data set [9] concerns HeLa. The experiment in a line: Cytotoxicity against human HeLa cells after 12 hrs. Format: cell-based.
Data set [10] concerns the target Mitogen-activated protein kinase; ERK1/ERK2 (Homo sapiens) (UniProt P27361+P28482). The experiment in a line: Inhibition of PMA-induced ERK 1/2 phosphorylation in human Jurkat cells after 30 mins by Western blotting analysis. It is filed as cell-based. The gist of the method:
as §4

The target of data set [11] is Mitogen-activated protein kinase 8 (Homo sapiens) (UniProt P45983). In words: Inhibition of PMA-induced JNK1 phosphorylation in human Jurkat cells after 30 mins by Western blotting analysis. It is filed as cell-based. The gist of the method:
as §4

The test system of data set [12] is Jurkat. The experiment in a line: Inhibition of PMA-induced NF-kappaB activation in human Jurkat cells assessed as inhibition of IkappaBalpha degradation after 30 mins by Western blotting analysis. Format: cell-based. Put shortly:
as §4

Data set [13] concerns the target T1, Nuclear factor erythroid 2-related factor 2 (Homo sapiens). The experiment in a line: Activation of Nrf2/ARE-mediated transcription in human SK-N-SH cells at high concentration after 6 hrs by luciferase reporter gene assay. It is filed as cell-based. The gist of the method:
as §1

Data set [14] concerns Jurkat. The experiment in a line: Cytotoxicity against human Jurkat cells after 6 hrs. It is filed as cell-based.
Data set [15] in a line: Inhibition of Tat-induced HIV-1-Long terminal repeat transactivation in human Hela Tat-Luc cells after 12 hrs by luciferase reporter gene assay. Format: cell-based. Conditions: Human immunodeficiency virus 1, HeLa. The gist of the method:
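HeLa cells stably transfected with pLTR-Luc and pcDNA3-Tat were exposed to compound at the indicated doses, or to DRB (50 μM) as reference, for 12 h. Luciferase activity was then measured. Output is % activation relative to untreated cells; four independent experiments, mean SD, Student's t test; IC50 from curve fitting.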

Data set [16] deals with Transcription factor p65 (Homo sapiens) (UniProt Q04206). In words: Inhibition of PMA-induced NF-kappaB p65 phosphorylation in human Jurkat cells after 30 mins by Western blotting analysis. It is filed as cell-based. Put shortly: as §4
Data set [17] relates to SK-N-SH. The experiment in a line: Cytotoxicity against human SK-N-SH cells after 6 hrs. Format: cell-based.

Sequence of Mitogen-activated protein kinase; ERK1/ERK2 (Homo sapiens) (P27361 whole entry, looked up): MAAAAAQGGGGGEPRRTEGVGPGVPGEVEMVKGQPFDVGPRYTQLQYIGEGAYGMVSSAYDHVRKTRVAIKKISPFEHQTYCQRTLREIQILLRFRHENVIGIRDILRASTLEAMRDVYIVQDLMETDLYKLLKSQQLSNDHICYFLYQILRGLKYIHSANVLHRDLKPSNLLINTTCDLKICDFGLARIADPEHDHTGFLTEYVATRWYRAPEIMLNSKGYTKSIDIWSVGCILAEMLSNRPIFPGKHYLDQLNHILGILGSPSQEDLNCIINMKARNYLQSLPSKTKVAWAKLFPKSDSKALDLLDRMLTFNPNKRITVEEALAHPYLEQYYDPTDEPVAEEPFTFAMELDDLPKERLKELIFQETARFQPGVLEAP
Sequence of Mitogen-activated protein kinase; ERK1/ERK2 (Homo sapiens) (P28482 whole entry, looked up): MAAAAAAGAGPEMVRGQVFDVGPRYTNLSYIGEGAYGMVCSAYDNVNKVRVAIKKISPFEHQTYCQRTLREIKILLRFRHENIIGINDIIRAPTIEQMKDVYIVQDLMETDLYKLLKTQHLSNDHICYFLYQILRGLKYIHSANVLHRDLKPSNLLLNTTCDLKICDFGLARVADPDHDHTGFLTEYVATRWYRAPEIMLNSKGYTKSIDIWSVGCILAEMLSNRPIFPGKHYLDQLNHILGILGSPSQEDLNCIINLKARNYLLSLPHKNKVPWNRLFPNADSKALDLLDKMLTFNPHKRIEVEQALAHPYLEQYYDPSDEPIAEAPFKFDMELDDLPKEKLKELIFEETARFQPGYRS
Sequence of Mitogen-activated protein kinase 9 (Homo sapiens) (P45984 whole entry, looked up): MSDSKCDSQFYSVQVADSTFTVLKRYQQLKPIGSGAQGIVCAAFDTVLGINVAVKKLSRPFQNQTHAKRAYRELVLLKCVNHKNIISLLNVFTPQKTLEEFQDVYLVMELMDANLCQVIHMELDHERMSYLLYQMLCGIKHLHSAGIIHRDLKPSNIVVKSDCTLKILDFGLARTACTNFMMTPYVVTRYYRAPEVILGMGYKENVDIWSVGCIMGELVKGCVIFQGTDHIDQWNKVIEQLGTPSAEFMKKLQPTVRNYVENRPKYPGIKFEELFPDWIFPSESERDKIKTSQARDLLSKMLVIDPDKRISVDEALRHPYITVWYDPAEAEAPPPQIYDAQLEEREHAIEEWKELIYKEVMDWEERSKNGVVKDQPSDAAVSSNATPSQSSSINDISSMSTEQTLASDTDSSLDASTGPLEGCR
Sequence of Mitogen-activated protein kinase 8 (Homo sapiens) (P45983 whole entry): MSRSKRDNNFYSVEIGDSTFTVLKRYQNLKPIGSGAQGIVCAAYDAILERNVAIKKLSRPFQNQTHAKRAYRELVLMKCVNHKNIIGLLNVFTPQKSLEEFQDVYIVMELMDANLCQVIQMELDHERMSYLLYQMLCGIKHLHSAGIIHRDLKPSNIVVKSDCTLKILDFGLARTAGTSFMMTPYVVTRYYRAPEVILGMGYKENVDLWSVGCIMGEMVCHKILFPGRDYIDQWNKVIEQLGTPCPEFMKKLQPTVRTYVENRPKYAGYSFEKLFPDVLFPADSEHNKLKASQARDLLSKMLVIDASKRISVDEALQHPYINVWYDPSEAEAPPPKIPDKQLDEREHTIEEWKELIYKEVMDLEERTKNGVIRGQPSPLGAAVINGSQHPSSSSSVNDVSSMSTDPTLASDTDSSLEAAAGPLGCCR
Sequence of Transcription factor p65 (Homo sapiens) (Q04206 whole entry): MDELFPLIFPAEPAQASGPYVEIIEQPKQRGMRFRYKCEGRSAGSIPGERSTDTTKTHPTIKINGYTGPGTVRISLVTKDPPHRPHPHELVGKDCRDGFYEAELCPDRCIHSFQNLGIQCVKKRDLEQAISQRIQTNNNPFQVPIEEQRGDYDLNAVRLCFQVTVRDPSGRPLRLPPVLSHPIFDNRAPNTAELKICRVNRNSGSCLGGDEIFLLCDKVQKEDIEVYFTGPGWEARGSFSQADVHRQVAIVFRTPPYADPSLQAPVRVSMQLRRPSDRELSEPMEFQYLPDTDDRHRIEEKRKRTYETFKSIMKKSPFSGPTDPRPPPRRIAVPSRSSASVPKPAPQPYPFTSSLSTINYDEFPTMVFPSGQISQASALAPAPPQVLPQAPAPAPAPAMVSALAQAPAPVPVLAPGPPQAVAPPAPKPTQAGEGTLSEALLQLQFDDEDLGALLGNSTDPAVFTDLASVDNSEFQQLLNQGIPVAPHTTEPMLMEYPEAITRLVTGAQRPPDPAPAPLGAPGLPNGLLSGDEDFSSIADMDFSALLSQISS

As to `COc1cc(/C=C/C(=O)/C=C/c2cc(CC=C(C)C)c(O)c(OC)c2)cc(CC=C(C)C)c1O`, in data set [1], the outcome was inactive. In addition, the inhibition result in data set [2] is “Active”.
`COc1cc(CCC(=O)CC(=O)CCc2ccc(O)c(OC)c2)ccc1O`: the outcome in data set [1] was inactive. In addition, in data set [2], the inhibition result is “Active”.
Turning to `COc1cc(/C=C/C(=O)CC(=O)/C=C/c2ccc(O)c(OC)c2)ccc1O` [CURCUMIN], the result in data set [3] and in data set [1] was Active. Besides, in data set [4], the IC50 worked out at 16.4 µM.
Turning to `COc1cc(CCC(=O)CC(=O)CCc2cc(CCC(C)C)c(O)c(OC)c2)cc(CCC(C)C)c1O`, in data set [2], the inhibition entry was “Active”.
In the case of `COc1cc(/C=C/C(=O)CC(=O)/C=C/c2cc(CC=C(C)C)c(O)c(OC)c2)cc(CC=C(C)C)c1O`, the outcome in [1] was inactive. Moreover, the inhibition result in [2] is “inactive”.
Consider `COc1cc(/C=C/C(=O)/C=C/c2ccc(O)c(OC)c2)ccc1O`, for which the Ratio in data set [5] stood at 4. Moreover, the result in data set [3] and in data set [7] was Active. In addition, the inhibition result in [6], in [8], in data set [11], in data set [12] and in [16] was “Dose-dependent effect” each time. Moreover, the Activity entry in data set [9], in data set [14] and in [17] was “Non-toxic” in each case. The inhibition result in data set [10] is “inactive”. For the same molecule, the result in [13] was inactive. In addition, the IC50 in data set [15] stood at 4.7 µM; in [4], 4.92 µM.
